Measurements: ChEMBL document CHEMBL1127424, “7-azetidinylquinolones as antibacterial agents. 2. Synthesis and biological activity of 7-(2,3-disubstituted-1-azetidinyl)-4-oxoquinoline- and -1,8-naphthyridine-3-carboxylic acids. Properties and structure-activity relationships of quinolones with an azetidine moiety” (J Med Chem, 1994)
Values after ≈ are worked out from the molar mass of the structure shown.

What was measured:
[1] = AUC (0-4 hr) ug/ml/h; format: ADME, cell-free; parameters: time < 4 hr; concentration or dose not given beside the values; conditions: plasma
Outline: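 Mice dosed once orally at 50 mg/kg; blood taken from groups of six mice at 0.5, 1, 2 and 4 h. Serum drug assayed by disk agar diffusion bioassay (Bacillus subtilis ATCC 6633 on Seed Agar, 37 °C, 18 h), giving total activity.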

[2] = HPLC capacity factor (k'); format: ADME
Outline: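 Ion-pair reversed-phase HPLC on ODS-2 (10 μm) at 45 °C. Mobile phase: 10 mM sodium heptanesulfonate plus 50 mM KH2PO4 (pH 3.5)–methanol 45:55, 1 mL/min. Samples at 100 μg/mL in DMF, injected in duplicate, UV 280 nm. k' = (tR − t0)/t0.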

[3] = Solubility (buffer pH 7.4); format: physicochemical; conditions: read-out: S
Outline: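 Excess solid shaken in 0.05 M phosphate buffer pH 7.4 for 24 h at 25 °C. Suspension filtered through 0.22 μm, discarding the first portion. Filtrate diluted in 0.1 N HCl or 0.1 N NaOH and read by UV at the compound's absorbance maximum.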

Bacillus cereus = assay: In vitro minimum inhibitory concentration for Bacillus cereus ATCC 11778; format: functional
Outline: (§1)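 Serial 2-fold agar dilution in Mueller Hinton medium, run alongside a reference quinolone. Inoculum adjusted to 10⁸ cfu/mL; compound range 0.007–16 μg/mL.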

Bacillus subtilis = assay: In vitro minimum inhibitory concentration for Bacillus subtilis ATCC 6633; format: functional; outline: as §1
Escherichia coli = assay: In vitro minimum inhibitory concentration for Escherichia coli ATCC 10799; format: functional; outline: as §1
Enterobacter cloacae = assay: In vitro minimum inhibitory concentration for Enterobacter cloacae ATCC 23355; format: functional
Klebsiella pneumoniae = assay: In vitro minimum inhibitory concentration to inhibit Klebsiella pneumoniae ATCC 10031; format: functional; outline: as §1
Mus musculus [4] = assay: Evaluation of efficacy on systemic infections Escherichia coli HM-42, after oral administration in mice; format: functional
Outline: (§2)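 Single oral dose given immediately after infection, one of four doses per group, chosen from in vitro activity. Survival scored after one week. ED50 (total mg/kg protecting 50%) interpolated from survival rates.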

Mus musculus [5] = assay: Evaluation of efficacy on systemic infections Pseudomonas aeruginosa HS-116, after oral administration in mice; format: functional; outline: as §2
Mus musculus [6] = assay: Evaluation of efficacy on systemic infections Staphylococcus aureus HS-93, after oral administration in mice; format: functional; outline: as §2
Morganella morganii = assay: In vitro minimum inhibitory concentration for Morganella morganii ATCC 8019; format: functional; outline: as §1
Proteus vulgaris = assay: In vitro minimum inhibitory concentration for Proteus vulgaris ATCC 8427; format: functional; outline: as §1
[7] = test system: Staphylococcus epidermidis; assay: In vitro minimum inhibitory concentration for Staphylococcus epidermidis ATCC 155-1; format: functional; outline: as §1
Staphylococcus aureus = assay: In vitro minimum inhibitory concentration for Staphylococcus aureus ATCC 25178; format: functional; outline: as §1
Enterococcus faecalis = assay: In vitro minimum inhibitory concentration for Streptococcus faecalis ATCC 10541; format: functional; outline: as §1
Pseudomonas aeruginosa = assay: In vitro minimum inhibitory concentration for Pseudomonas aeruginosa ATCC 10145; format: functional; outline: as §1

Structure (SMILES)	AUC [1] [ng·h/mL]	Log k' [2]	solubility [3] [µg/mL]	MIC (Bacillus cereus) [µg/mL]	MIC (Bacillus subtilis) [µg/mL]	MIC (Escherichia coli) [µg/mL]	MIC (Enterobacter cloacae) [µg/mL]	MIC (Klebsiella pneumoniae) [µg/mL]	ED50 (Mus musculus [4]) [mg/kg]	ED50 (Mus musculus [5]) [mg/kg]	ED50 (Mus musculus [6]) [mg/kg]	MIC (Morganella morganii) [µg/mL]	MIC (Proteus vulgaris) [µg/mL]	MIC [7] [µg/mL]	MIC (Staphylococcus aureus) [µg/mL]	MIC (Enterococcus faecalis) [µg/mL]	MIC (Pseudomonas aeruginosa) [µg/mL]
C[C@H]1[C@@H](N)CN1c1cc2c(cc1F)c(=O)c(C(=O)O)cn2C1CC1	3700	0.0457	6.1 (≈ 18.4 µM)	0.06 (≈ 0.181 µM)	0.03 (≈ 0.0905 µM)	0.06 (≈ 0.181 µM)	0.03 (≈ 0.0905 µM)	0.03 (≈ 0.0905 µM)	20	277	36.7	0.03 (≈ 0.0905 µM)	0.06 (≈ 0.181 µM)	0.06 (≈ 0.181 µM)	0.12 (≈ 0.362 µM)	0.5 (≈ 1.51 µM)	0.5 (≈ 1.51 µM)
C[C@@H]1[C@@H](CN)CN1c1cc2c(cc1F)c(=O)c(C(=O)O)cn2C1CC1	0	-0.0607		1 (≈ 2.9 µM)	0.06 (≈ 0.174 µM)	0.12 (≈ 0.347 µM)	0.12 (≈ 0.347 µM)	0.06 (≈ 0.174 µM)	60.5	355	95	1 (≈ 2.9 µM)	1 (≈ 2.9 µM)	0.25 (≈ 0.724 µM)	0.25 (≈ 0.724 µM)	1 (≈ 2.9 µM)	2 (≈ 5.79 µM)
C[C@H]1[C@H](N)CN1c1nc2c(cc1F)c(=O)c(C(=O)O)cn2-c1ccc(F)cc1F	25800	0.1417	10.4 (≈ 25.7 µM)	0.25 (≈ 0.618 µM)	0.06 (≈ 0.148 µM)	0.25 (≈ 0.618 µM)	0.12 (≈ 0.297 µM)	0.06 (≈ 0.148 µM)	3.3	140	8.9	0.25 (≈ 0.618 µM)	1 (≈ 2.47 µM)	0.25 (≈ 0.618 µM)	0.12 (≈ 0.297 µM)	1 (≈ 2.47 µM)	1 (≈ 2.47 µM)
C[C@H]1[C@H](N)CN1c1cc2c(cc1F)c(=O)c(C(=O)O)cn2-c1ccc(F)cc1	16900	0.0755		0.25 (≈ 0.649 µM)	0.06 (≈ 0.156 µM)	0.12 (≈ 0.311 µM)	0.06 (≈ 0.156 µM)	0.015 (≈ 0.0389 µM)	2.9	109	7.5	0.06 (≈ 0.156 µM)	0.25 (≈ 0.649 µM)	0.25 (≈ 0.649 µM)	0.25 (≈ 0.649 µM)	0.5 (≈ 1.3 µM)	1 (≈ 2.59 µM)
C[C@H]1[C@H](N)CN1c1c(F)cc2c(=O)c(C(=O)O)cn(-c3ccc(F)cc3)c2c1F	31400	0.1875	11.2 (≈ 27.8 µM)	0.25 (≈ 0.62 µM)	0.12 (≈ 0.298 µM)	0.12 (≈ 0.298 µM)	0.12 (≈ 0.298 µM)	0.12 (≈ 0.298 µM)	2.5	54.6	5.7	0.25 (≈ 0.62 µM)	0.5 (≈ 1.24 µM)	0.12 (≈ 0.298 µM)	0.25 (≈ 0.62 µM)	2 (≈ 4.96 µM)	2 (≈ 4.96 µM)
C[C@H]1[C@H](N)CN1c1c(F)cc2c(=O)c(C(=O)O)cn(-c3ccc(F)cc3F)c2c1Cl	32300	0.3553	16.5 (≈ 37.7 µM)	0.03 (≈ 0.0685 µM)	0.03 (≈ 0.0685 µM)	0.06 (≈ 0.137 µM)	0.12 (≈ 0.274 µM)	0.12 (≈ 0.274 µM)	3.6	86.9	4.3	0.25 (≈ 0.571 µM)	0.25 (≈ 0.571 µM)	0.06 (≈ 0.137 µM)	0.12 (≈ 0.274 µM)	0.25 (≈ 0.571 µM)	0.5 (≈ 1.14 µM)
C[C@H]1[C@@H](N)CN1c1c(F)cc2c(=O)c(C(=O)O)cn(C3CC3)c2c1F	9000	0.0813	23.6 (≈ 67.6 µM)	0.12 (≈ 0.344 µM)	0.06 (≈ 0.172 µM)	0.12 (≈ 0.344 µM)	0.06 (≈ 0.172 µM)	0.12 (≈ 0.344 µM)	6.2	123	18.6	0.012 (≈ 0.0344 µM)	0.25 (≈ 0.716 µM)	0.12 (≈ 0.344 µM)	0.012 (≈ 0.0344 µM)	1 (≈ 2.86 µM)	1 (≈ 2.86 µM)
C[C@H]1[C@H](N)CN1c1c(F)cc2c(=O)c(C(=O)O)cn(-c3ccc(F)cc3F)c2c1F	22300	0.2644	23.4 (≈ 55.5 µM)	0.12 (≈ 0.285 µM)	0.06 (≈ 0.142 µM)	0.12 (≈ 0.285 µM)	0.06 (≈ 0.142 µM)	0.06 (≈ 0.142 µM)	2.3	61	10	0.25 (≈ 0.593 µM)	0.5 (≈ 1.19 µM)	0.12 (≈ 0.285 µM)	0.12 (≈ 0.285 µM)	1 (≈ 2.37 µM)	1 (≈ 2.37 µM)
C[C@@H]1[C@@H](CN)CN1c1c(F)cc2c(=O)c(C(=O)O)cn(C3CC3)c2c1F	2300	-0.0397		0.25 (≈ 0.688 µM)	0.06 (≈ 0.165 µM)	0.06 (≈ 0.165 µM)	0.06 (≈ 0.165 µM)	0.12 (≈ 0.33 µM)	31	70	20	0.25 (≈ 0.688 µM)	0.25 (≈ 0.688 µM)	0.12 (≈ 0.33 µM)	0.12 (≈ 0.33 µM)	0.25 (≈ 0.688 µM)	0.5 (≈ 1.38 µM)
CCNC[C@H]1CN(c2cc3c(cc2F)c(=O)c(C(=O)O)cn3C2CC2)[C@@H]1C	3200	-0.0042		1 (≈ 2.68 µM)	0.06 (≈ 0.161 µM)	0.12 (≈ 0.321 µM)	0.12 (≈ 0.321 µM)	0.06 (≈ 0.161 µM)	28.4	265	60.5	0.5 (≈ 1.34 µM)	1 (≈ 2.68 µM)	0.5 (≈ 1.34 µM)	0.5 (≈ 1.34 µM)	4 (≈ 10.7 µM)	4 (≈ 10.7 µM)
